The text below walks through data of ChEMBL document CHEMBL1781937, “Antioxydant activity of β-carboline derivatives in the LDL oxidation model” (2011).

Where only a bound is given, the exact number is not on record here.

Experiment [1] in a line: Antioxidant activity against CuSO4-induced LDL-oxidation assessed as increase in lag phase of conjugated diene formation by 1.5 times measured every 10 mins for 8 hrs by spectrophotometry analysis.
A short description of experiment [2]: Antioxidant activity against copper-induced LDL-oxidation assessed as length of lag phase of oxidative procedure of LDL at 0.1 to 10 uM measured every 10 mins for 8 hrs by spectrophotometry relative to 5 uM of copper. The class given is functional. An outline of the steps:
(§1)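 Copper oxidation of LDL: LDL isolated by NaBr density ultracentrifugation (1.019–1.063 g/mL) and dialysed in 0.01 M PBS pH 7.4 under N2 at 4 °C. 20 µL of 16.6 µM CuSO4 is added to 160 µL LDL (125 µg protein/mL) with compound (0.1–10 µM) or PBS at 30 °C. A234 is read every 10 min for 8 h. R is the compound lag phase divided by the control lag phase.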

The nature of experiment [3]: Antioxidant activity in BAEC assessed as protection against air-oxidized LDL-induced cell death at 10 uM pretreated for 24 hrs before air-oxidized LDL challenge measured after 16 hrs by lactate dehydrogenase release assay (reference value: 22.76 +/- 1.53 %). The class given is functional, Bos taurus.
A short description of experiment [4]: Antioxidant activity against copper-induced LDL-oxidation assessed as length of lag phase of oxidative procedure of LDL at 0.1 to 10 uM measured every 10 mins for 8 hrs by spectrophotometry relative to 1 uM of copper. The class given is functional. In short, it runs like this: as §1
Experiment [5] in a line: Antioxidant activity against APPH-induced LDL-oxidation assessed as length of lag phase of oxidative procedure of LDL at 0.1 to 10 uM measured every 10 mins for 8 hrs by spectrophotometry relative to 1 uM of APPH. The class given is functional. An outline of the steps:
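AAPH oxidation of LDL: LDL isolated by NaBr density ultracentrifugation (1.019–1.063 g/mL) and dialysed in 0.01 M PBS pH 7.4 under N2 at 4 °C. 160 µL LDL (125 µg protein/mL) is mixed with 20 µL of 2 mM AAPH and compound (0.1–10 µM) at 30 °C. Conjugated dienes are read at 234 nm every 10 min for 8 h. R is the lag phase with compound divided by the control lag phase.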

Turning to `CCCN1CCc2c([nH]c3ccc(CC)cc23)C1c1cccc(OC)c1` (stereo not drawn), the ED50 in experiment [1] came out at 4 µM. For the same molecule, the Activity in experiment [2] is 1.6; in experiment [3], 15.32%. Also, the Ratio in experiment [4] amounted to 1.2.

Turning to `CCc1ccc2[nH]c3c(c2c1)CCNC3c1cccc(OC)c1` (stereo not drawn), the ED50 in experiment [1] was 9 µM. The Activity in experiment [2] was determined as 1.2. Also, the Ratio in experiment [4] was 1.1.

As for `CCc1ccc2[nH]c3c(c2c1)CCN(C)C3c1cccc(OC)c1` (stereo not drawn), the ED50 in experiment [1] was 1 µM. The Activity in experiment [2] amounted to 1.9. Moreover, in experiment [4], the Ratio turned out to be 1.

For the molecule `CCc1ccc2[nH]c3c(c2c1)CCNC3c1ccc(OC)c(OC)c1OC` (stereo not drawn), the ED50 in experiment [1] was 9 µM. Besides, in experiment [2], the Activity was determined as 1.2. For the same molecule, the Ratio in experiment [4] was determined as 1.

`CCCN1CCc2c([nH]c3ccc(CC)cc23)C1c1cccc(O)c1` (stereo not drawn): the ED50 in experiment [1] is below 0.1 µM. Besides, the Activity in experiment [2] is above 5; in experiment [5], 2.7; in experiment [3] it was 13.2%. The Ratio in experiment [4] was determined as 2.8.

`CCc1ccc2[nH]c3c(c2c1)CCN(C(=O)OCc1ccccc1)C3c1cccc(OCc2ccccc2)c1` (stereo not drawn): the ED50 in experiment [1] came to 10 µM. Also, the Activity in experiment [2] was determined as 1. Moreover, in experiment [4], the Ratio was 1.

Consider `COc1cccc(C2NCCc3c2[nH]c2ccc(OCc4ccccc4)cc32)c1` (stereo not drawn), for which the ED50 in experiment [1] was found to be 5 µM. Moreover, the Activity in experiment [2] worked out at 1.5. Besides, the Ratio in experiment [4] worked out at 1.1.

`CCCN1CCc2c([nH]c3ccc(CC)cc23)C1c1cc(C(C)(C)C)c(O)c(C(C)(C)C)c1` (stereo not drawn): in experiment [1], the ED50 was below 0.1 µM. Besides, the values for the Activity in experiment [2], in experiment [5] and in experiment [3] were above 5, 2.6 and 13.21%, respectively. Also, the Ratio in experiment [4] was determined as 2.7.

On to `CCc1ccc2[nH]c3c(c2c1)CCN(C(=O)OCc1ccccc1)C3c1ccc(OCc2ccccc2)c(OCc2ccccc2)c1` (stereo not drawn), for which, in experiment [1], the ED50 was determined as 8 µM. The Activity in experiment [2] amounted to 1.3. Besides, the Ratio in experiment [4] was determined as 1.1.

For the molecule `CCc1ccc2[nH]c3c(c2c1)CCNC3c1cc(C(C)(C)C)c(O)c(C(C)(C)C)c1` (stereo not drawn), the ED50 in experiment [1] was below 0.1 µM. Also, the Activity in experiment [2] was above 5; in experiment [5], 2.7; in experiment [3] it was 13.26%. The Ratio in experiment [4] was determined as 2.8.

For the molecule `CCCN1CCc2c([nH]c3ccc(CC)cc23)C1c1ccc(OC)c(OC)c1` (stereo not drawn), the ED50 in experiment [1] was found to be 2 µM. In addition, the Activity in experiment [2] was 1.8. Moreover, the Ratio in experiment [4] was determined as 1.1.

As for `CCCN1CCc2c([nH]c3ccc(CC)cc23)C1c1ccc(OC)cc1` (stereo not drawn), the ED50 in experiment [1] was found to be 3 µM. Besides, the Activity in experiment [2] was determined as 1.7. For the same molecule, the Ratio in experiment [4] came out at 1.

As for `CCc1ccc2[nH]c3c(c2c1)CCNC3c1ccccc1OC` (stereo not drawn), in experiment [1], the ED50 is 7 µM. In experiment [2], the Activity worked out at 1.4. Further, in experiment [4], the Ratio was 1.2.

As for `CCc1ccc2[nH]c3c(c2c1)CCNC3c1cc(OC)c(OC)c(OC)c1` (stereo not drawn), the ED50 in experiment [1] was found to be 10 µM. Also, the Activity in experiment [2] worked out at 1.1. Also, in experiment [4], the Ratio was 1.

In the case of `CCC(=O)N1CCc2c([nH]c3ccc(CC)cc23)C1c1cccc(OC)c1` (stereo not drawn), in experiment [1], the ED50 is 9 µM. The Activity in experiment [2] came out at 1.2. The Ratio in experiment [4] was determined as 1.

Regarding `CCCCCCCCCN1CCc2c([nH]c3ccc(CC)cc23)C1c1cccc(OC)c1` (stereo not drawn), the ED50 in experiment [1] was 9 µM. Also, the Activity in experiment [2] was determined as 1.2. Also, the Ratio in experiment [4] amounted to 1.

In the case of `CCCN1CCc2c([nH]c3ccc(CC)cc23)C1c1ccc(OCc2ccccc2)c(OCc2ccccc2)c1` (stereo not drawn), the ED50 in experiment [1] came out at 3 µM. For the same molecule, in experiment [2], the Activity amounted to 1.8. Also, in experiment [4], the Ratio stood at 1.3.

As for `CCCN1CCc2c([nH]c3ccc(CC)cc23)C1c1cc(OC)c(OC)c(OC)c1` (stereo not drawn), the ED50 in experiment [1] was determined as 2 µM. The Activity in experiment [2] turned out to be 1.8. Besides, the Ratio in experiment [4] stood at 1.2.

Consider `CCCN1CCc2c([nH]c3ccc(CC)cc23)C1c1ccc2c(c1)OCCO2` (stereo not drawn), for which the ED50 in experiment [1] was 9 µM. In addition, the Activity in experiment [2] came to 1.2. Moreover, the Ratio in experiment [4] stood at 1.

In the case of `CCc1ccc2[nH]c3c(c2c1)CCNC3c1ccc(O)c(O)c1` (stereo not drawn), the ED50 in experiment [1] is below 0.1 µM. Further, the Activity is above 5 in experiment [2], 2.6 in experiment [5] and 13.3% in experiment [3]. The Ratio in experiment [4] is 2.8.

Turning to `CCCN1CCc2c([nH]c3ccc(CC)cc23)C1c1ccc(O)c(O)c1` (stereo not drawn), the ED50 in experiment [1] is below 0.1 µM. In addition, the Activity in experiment [2] was above 5; in experiment [5], 2.7; in experiment [3], 13.19%. Moreover, the Ratio in experiment [4] worked out at 2.7.

`CCCCCN1CCc2c([nH]c3ccc(CC)cc23)C1c1cccc(OC)c1` (stereo not drawn): in experiment [1], the ED50 worked out at 9 µM. Besides, the Activity in experiment [2] was found to be 1.2. Besides, the Ratio in experiment [4] turned out to be 1.

With `CCc1ccc2[nH]c3c(c2c1)CCNC3c1ccc2c(c1)OCCO2` (stereo not drawn), in experiment [1], the ED50 was found to be 10 µM. Besides, in experiment [2], the Activity was determined as 1.1. The Ratio in experiment [4] came to 1.

Turning to `CCc1ccc2[nH]c3c(c2c1)CCNC3c1cccc(OCc2ccccc2)c1` (stereo not drawn), in experiment [1], the ED50 turned out to be 7 µM. Moreover, the Activity in experiment [2] was determined as 1.4; in experiment [5] it was 1; in experiment [3] it was 13.29%. For the same molecule, the Ratio in experiment [4] was 1.

Turning to `CCCN1CCc2c([nH]c3ccc(O)cc23)C1c1cccc(OC)c1` (stereo not drawn), the ED50 in experiment [1] was determined as 0.2 µM. Further, the Activity in experiment [2] amounted to 3.2; in experiment [5], 2.1; in experiment [3], 14.02%. Also, the Ratio in experiment [4] is 1.9.

Consider `CCc1ccc2[nH]c3c(c2c1)CCNC3c1ccc(OC)c(OC)c1` (stereo not drawn), for which the ED50 in experiment [1] came out at 10 µM. Moreover, the Activity in experiment [2] was 1.1. Besides, the Ratio in experiment [4] turned out to be 1.

Regarding `CCc1ccc2[nH]c3c(c2c1)CCNC3c1ccc(OC)cc1` (stereo not drawn), the ED50 in experiment [1] came to 9 µM. Besides, the Activity in experiment [2] was determined as 1.2. Besides, the Ratio in experiment [4] is 1.

As to `CCCN1CCc2c([nH]c3ccc(CC)cc23)C1c1cccc(OCc2ccccc2)c1` (stereo not drawn), in experiment [1], the ED50 worked out at 0.1 µM. Further, the Activity came to 4.2 in experiment [2], 2.3 in experiment [5] and 13.42% in experiment [3]. Moreover, the Ratio in experiment [4] turned out to be 2.2.

Consider `CCCN1CCc2c([nH]c3ccc(OCc4ccccc4)cc23)C1c1cccc(OC)c1` (stereo not drawn), for which, in experiment [1], the ED50 came out at 0.1 µM. Further, the Activity was determined as 4.4 in experiment [2], 2.4 in experiment [5] and 13.22% in experiment [3]. Moreover, in experiment [4], the Ratio is 2.4.

In the case of `CCc1ccc2[nH]c3c(c2c1)CCNC3c1ccc(OCc2ccccc2)c(OCc2ccccc2)c1` (stereo not drawn), the ED50 in experiment [1] turned out to be 7 µM. The values for the Activity in experiment [2] and in experiment [5] were 1.4 and 1, respectively. Moreover, the Ratio in experiment [4] turned out to be 1.

With `CCCN1CCc2c([nH]c3ccc(CC)cc23)C1c1ccccc1OC` (stereo not drawn), the ED50 in experiment [1] was 4 µM. Besides, in experiment [2], the Activity stood at 1.6. Also, in experiment [4], the Ratio stood at 1.

Consider `CCc1ccc2[nH]c3c(c2c1)CCNC3c1cccc(O)c1` (stereo not drawn), for which the ED50 in experiment [1] was below 0.1 µM. In addition, the Activity in experiment [2] is above 5; in experiment [5], 2.6; in experiment [3], 13.31%. In addition, the Ratio in experiment [4] was 2.7.
